ChEMBL document CHEMBL4118152, “Discovery of Potent and Selective Periphery-Restricted Quinazoline Inhibitors of the Cyclic Nucleotide Phosphodiesterase PDE1” (J Med Chem, 2018)

What was measured:
[1] = molecular target: Cannabinoid receptor 1 (Homo sapiens) (UniProt P21554); test: Inhibition of human cannabinoid CB1 receptor at 10 uM relative to control
[2] = molecular target: Tyrosine-protein kinase ABL1 (Homo sapiens) (UniProt P00519); test: Inhibition of human ABL at 10 uM relative to control
[3] = molecular target: Cannabinoid receptor 2 (Homo sapiens) (UniProt P34972); test: Inhibition of human Cannabinoid CB2 receptor at 10 uM relative to control
Sequence of Cannabinoid receptor 2 (Homo sapiens) (P34972 whole entry): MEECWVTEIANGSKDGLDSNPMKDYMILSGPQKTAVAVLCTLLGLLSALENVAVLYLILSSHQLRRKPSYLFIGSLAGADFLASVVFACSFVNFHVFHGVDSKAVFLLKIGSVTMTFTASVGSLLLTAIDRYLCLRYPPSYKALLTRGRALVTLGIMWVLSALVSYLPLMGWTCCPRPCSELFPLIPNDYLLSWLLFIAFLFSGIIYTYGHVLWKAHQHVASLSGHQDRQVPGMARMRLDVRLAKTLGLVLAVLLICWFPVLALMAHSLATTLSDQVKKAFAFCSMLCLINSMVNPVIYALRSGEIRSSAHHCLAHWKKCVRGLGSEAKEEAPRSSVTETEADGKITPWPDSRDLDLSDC

[4] = Ratio of fraction unbound in Wistar Hannover rat brain to plasma at 1 mg/kg, sc measured at 1 hr post dose by LC-MS/MS analysis; format: ADME, organism-based; conditions: in vivo
[5] = molecular target: Dual specificity calcium/calmodulin-dependent 3',5'-cyclic nucleotide phosphodiesterase 1C (Homo sapiens, UniProt Q14123); test: Inhibition of full length recombinant human PDE1C using 3',5'-[3H]cAMP as substrate after 30 mins by scintillation proximity assay
How it was run: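 Human recombinant enzymes; substrate held below 1/3 of Km. IC50 reported as mean ± SEM of at least 3 determinations.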

CYP2C9 = CYP2C9 (Homo sapiens, UniProt P11712); test: Inhibition of human CYP2C9 at 10 uM relative to control; format: ADME
Sequence of CYP2C9 (P11712 whole entry): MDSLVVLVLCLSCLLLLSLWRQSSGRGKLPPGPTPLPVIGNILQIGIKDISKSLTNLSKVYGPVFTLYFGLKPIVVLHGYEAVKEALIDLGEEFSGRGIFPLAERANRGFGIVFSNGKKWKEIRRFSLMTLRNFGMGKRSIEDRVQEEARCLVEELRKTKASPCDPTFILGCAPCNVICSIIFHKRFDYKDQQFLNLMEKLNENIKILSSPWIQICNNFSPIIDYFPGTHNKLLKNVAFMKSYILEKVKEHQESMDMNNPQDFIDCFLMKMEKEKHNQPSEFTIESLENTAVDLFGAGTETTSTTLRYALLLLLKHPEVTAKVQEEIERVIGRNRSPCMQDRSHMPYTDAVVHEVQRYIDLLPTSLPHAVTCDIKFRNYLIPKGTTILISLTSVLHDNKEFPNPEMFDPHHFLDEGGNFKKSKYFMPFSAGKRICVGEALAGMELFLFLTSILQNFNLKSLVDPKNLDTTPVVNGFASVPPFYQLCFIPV

Homo sapiens [6] = species: Homo sapiens; test: Selectivity ratio of IC50 for full length recombinant human PDE10A1 to IC50 for full length recombinant human PDE1B1
How it was run: (§1)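 IC50s were measured against recombinant PDEs, all human except PDE6A (bovine). Each enzyme was given its appropriate cAMP or cGMP substrate at below 1/3 of its Km. IC50s are the mean of n = 3 or more. The selectivity ratio is the IC50 for the other PDE divided by the IC50 for PDE1B1 or PDE1A.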

Rattus norvegicus [7] = species: Rattus norvegicus; test: Inhibition of rat brain GABA transporter assessed as [3H]GABA uptake at 10 uM after 30 mins by scintillation counting analysis relative to control
[8] = molecular target: Gastrin/cholecystokinin type B receptor (Homo sapiens) (UniProt P32239); test: Inhibition of human cholecystokinin CCK2 receptor at 10 uM relative to control
Sequence of Gastrin/cholecystokinin type B receptor (Homo sapiens) (P32239 whole entry): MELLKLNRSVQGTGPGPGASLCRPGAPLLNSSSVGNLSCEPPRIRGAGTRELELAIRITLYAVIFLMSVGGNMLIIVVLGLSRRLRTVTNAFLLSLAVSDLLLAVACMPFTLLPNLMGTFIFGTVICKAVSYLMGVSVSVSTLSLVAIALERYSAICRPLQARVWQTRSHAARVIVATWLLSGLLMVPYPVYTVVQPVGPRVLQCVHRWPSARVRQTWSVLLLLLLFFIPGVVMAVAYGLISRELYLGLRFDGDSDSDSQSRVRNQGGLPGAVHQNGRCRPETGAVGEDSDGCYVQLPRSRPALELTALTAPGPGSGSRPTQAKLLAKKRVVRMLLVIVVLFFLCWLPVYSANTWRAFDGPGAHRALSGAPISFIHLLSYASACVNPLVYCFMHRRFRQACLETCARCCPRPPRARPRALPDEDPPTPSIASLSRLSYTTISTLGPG

[9] = Fraction unbound in Wistar Hannover rat plasma at 1 mg/kg, sc measured at 4 hrs post dose by LC-MS/MS analysis; format: ADME, organism-based; conditions: in vivo
[10] = molecular target: 5-hydroxytryptamine receptor 1A (Homo sapiens) (UniProt P08908); test: Inhibition of human 5-HT1A receptor at 10 uM relative to control
Sequence of 5-hydroxytryptamine receptor 1A (Homo sapiens) (P08908 whole entry): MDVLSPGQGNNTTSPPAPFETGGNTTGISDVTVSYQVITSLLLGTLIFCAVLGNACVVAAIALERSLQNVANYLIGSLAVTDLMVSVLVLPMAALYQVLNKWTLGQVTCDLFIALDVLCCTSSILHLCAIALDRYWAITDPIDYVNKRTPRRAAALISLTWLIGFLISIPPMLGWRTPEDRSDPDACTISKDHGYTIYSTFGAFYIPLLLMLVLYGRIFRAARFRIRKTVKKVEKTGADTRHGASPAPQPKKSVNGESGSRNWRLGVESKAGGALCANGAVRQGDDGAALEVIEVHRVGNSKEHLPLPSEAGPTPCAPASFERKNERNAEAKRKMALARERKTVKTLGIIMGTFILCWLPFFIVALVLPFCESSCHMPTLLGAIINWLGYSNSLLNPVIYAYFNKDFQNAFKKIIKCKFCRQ

[11] = molecular target: Cholecystokinin receptor type A (Homo sapiens) (UniProt P32238); test: Inhibition of human cholecystokinin CCK1 receptor at 10 uM relative to control
Sequence of Cholecystokinin receptor type A (Homo sapiens) (P32238 whole entry): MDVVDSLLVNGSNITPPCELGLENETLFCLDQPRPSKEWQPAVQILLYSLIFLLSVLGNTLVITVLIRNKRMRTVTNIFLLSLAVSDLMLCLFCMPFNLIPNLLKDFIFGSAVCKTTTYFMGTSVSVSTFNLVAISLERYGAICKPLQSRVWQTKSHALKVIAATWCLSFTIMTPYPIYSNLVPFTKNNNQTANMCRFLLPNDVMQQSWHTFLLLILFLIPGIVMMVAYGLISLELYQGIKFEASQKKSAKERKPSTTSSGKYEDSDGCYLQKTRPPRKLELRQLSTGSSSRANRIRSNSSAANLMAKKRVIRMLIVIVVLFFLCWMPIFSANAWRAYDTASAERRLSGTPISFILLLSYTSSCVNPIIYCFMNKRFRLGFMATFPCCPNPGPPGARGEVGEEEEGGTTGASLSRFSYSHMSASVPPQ

Homo sapiens [12] = species: Homo sapiens; test: Displacement of [125I]alpha -bungarotoxin from human nAChR (Muscle-Type) at 10 uM after 120 mins by scintillation counting analysis relative to control
[13] = Fraction unbound in Wistar Hannover rat plasma at 1 mg/kg, sc measured at 0.5 hrs post dose by LC-MS/MS analysis; format: ADME, organism-based; conditions: in vivo
[14] = molecular target: 5-hydroxytryptamine receptor 2A (Homo sapiens) (UniProt P28223); test: Inhibition of human 5-HT2A receptor at 10 uM relative to control
[15] = molecular target: High affinity cAMP-specific and IBMX-insensitive 3',5'-cyclic phosphodiesterase 8B (Homo sapiens, UniProt O95263); test: Inhibition of full length recombinant human PDE8B using 3',5'-[3H]cAMP as substrate after 30 mins by scintillation proximity assay
How it was run: (§2)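 Enzymes were human except PDE6A, which was bovine. Each was assayed with cAMP or cGMP substrate, as appropriate to the enzyme, at concentrations below 1/3 of Km. IC50 values are mean ± SEM from n = 3 or more.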

[16] = Fraction unbound in Wistar Hannover rat brain at 1 mg/kg, sc measured at 0.5 hrs post dose by LC-MS/MS analysis; format: ADME, organism-based; conditions: in vivo
Homo sapiens [17] = species: Homo sapiens; test: Selectivity ratio of IC50 for full length recombinant human PDE9A1 to IC50 for full length recombinant human PDE1B1; how it was run: as §1
[18] = Fraction unbound in Wistar Hannover rat brain at 1 mg/kg, sc measured at 4 hrs post dose by LC-MS/MS analysis; format: ADME, organism-based; conditions: in vivo, BLD = below limit of detection
[19] = molecular target: cGMP-dependent 3',5'-cyclic phosphodiesterase (Homo sapiens, UniProt O00408); test: Inhibition of full length recombinant human PDE2A1 using 3',5'-[3H]cGMP as substrate after 30 mins by scintillation proximity assay; how it was run: as §2
[20] = molecular target: Muscarinic acetylcholine receptor M3 (Homo sapiens) (UniProt P20309); test: Inhibition of human muscarinic M3 receptor at 10 uM relative to control
Homo sapiens [21] = species: Homo sapiens; test: Inhibition of human 5-HT2 receptor at 10 uM relative to control
Homo sapiens [22] = species: Homo sapiens; test: Selectivity ratio of IC50 for full length recombinant human PDE5A1 to IC50 for full length recombinant human PDE1A; how it was run: as §1
Homo sapiens [23] = species: Homo sapiens; test: Selectivity ratio of IC50 for full length recombinant human PDE3A1 to IC50 for full length recombinant human PDE1A; how it was run: as §1
[24] = molecular target: Adenosine receptor A3 (Homo sapiens) (UniProt P0DMS8); test: Inhibition of human adenosine A3 receptor at 10 uM relative to control
[25] = molecular target: Muscarinic acetylcholine receptor M1 (Homo sapiens) (UniProt P11229); test: Inhibition of human muscarinic M1 receptor at 10 uM relative to control
Sequence of Muscarinic acetylcholine receptor M1 (Homo sapiens) (P11229 whole entry): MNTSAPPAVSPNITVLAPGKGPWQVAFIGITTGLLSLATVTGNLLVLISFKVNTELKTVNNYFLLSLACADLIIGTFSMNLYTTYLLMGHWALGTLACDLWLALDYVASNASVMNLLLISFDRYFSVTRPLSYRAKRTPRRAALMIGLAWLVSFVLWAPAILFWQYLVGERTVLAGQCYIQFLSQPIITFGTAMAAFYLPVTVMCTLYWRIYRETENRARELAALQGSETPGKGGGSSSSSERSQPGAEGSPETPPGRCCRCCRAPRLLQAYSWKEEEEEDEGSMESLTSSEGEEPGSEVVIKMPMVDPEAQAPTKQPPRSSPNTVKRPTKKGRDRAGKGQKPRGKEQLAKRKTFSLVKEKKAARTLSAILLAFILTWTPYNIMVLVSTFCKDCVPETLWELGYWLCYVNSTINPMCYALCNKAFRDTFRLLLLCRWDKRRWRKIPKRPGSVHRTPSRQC

[26] = molecular target: Dual 3',5'-cyclic-AMP and -GMP phosphodiesterase 11A (Homo sapiens, UniProt Q9HCR9); test: Inhibition of full length recombinant human PDE11A4 using 3',5'-[3H]cGMP as substrate after 30 mins by scintillation proximity assay; how it was run: as §2
Sequence of Dual 3',5'-cyclic-AMP and -GMP phosphodiesterase 11A (Q9HCR9 whole entry): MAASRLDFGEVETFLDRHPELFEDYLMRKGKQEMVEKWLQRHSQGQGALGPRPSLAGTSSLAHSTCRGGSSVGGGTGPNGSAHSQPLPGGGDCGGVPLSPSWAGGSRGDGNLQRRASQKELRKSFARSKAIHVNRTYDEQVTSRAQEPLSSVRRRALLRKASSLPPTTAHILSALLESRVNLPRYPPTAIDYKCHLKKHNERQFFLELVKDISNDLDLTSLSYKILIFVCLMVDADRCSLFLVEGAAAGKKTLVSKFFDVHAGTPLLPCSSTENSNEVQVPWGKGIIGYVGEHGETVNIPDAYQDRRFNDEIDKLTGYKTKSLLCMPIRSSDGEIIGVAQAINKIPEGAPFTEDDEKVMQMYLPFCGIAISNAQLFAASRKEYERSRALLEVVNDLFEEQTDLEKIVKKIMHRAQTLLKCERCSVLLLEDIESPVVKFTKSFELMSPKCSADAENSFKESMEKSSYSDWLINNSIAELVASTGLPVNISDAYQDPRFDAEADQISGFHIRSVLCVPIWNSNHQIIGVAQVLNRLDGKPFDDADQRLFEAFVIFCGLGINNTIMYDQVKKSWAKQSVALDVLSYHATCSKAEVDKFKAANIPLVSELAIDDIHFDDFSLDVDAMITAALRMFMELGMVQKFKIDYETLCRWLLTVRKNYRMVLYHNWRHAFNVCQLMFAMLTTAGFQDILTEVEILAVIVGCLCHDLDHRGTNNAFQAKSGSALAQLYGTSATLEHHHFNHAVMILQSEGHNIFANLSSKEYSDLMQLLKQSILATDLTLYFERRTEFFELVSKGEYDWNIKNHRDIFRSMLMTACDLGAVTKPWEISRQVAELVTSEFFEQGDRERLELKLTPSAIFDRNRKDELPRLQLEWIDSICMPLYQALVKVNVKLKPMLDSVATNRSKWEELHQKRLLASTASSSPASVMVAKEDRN

Homo sapiens [27] = species: Homo sapiens; test: Inhibition of human delta 2 opioid receptor at 10 uM relative to control
[28] = molecular target: Dual specificity calcium/calmodulin-dependent 3',5'-cyclic nucleotide phosphodiesterase 1B (Homo sapiens, UniProt Q01064); test: Inhibition of full length recombinant human PDE1B1 using 3',5'-[3H]cAMP as substrate after 30 mins by scintillation proximity assay; how it was run: as §2
Sequence of Dual specificity calcium/calmodulin-dependent 3',5'-cyclic nucleotide phosphodiesterase 1B (Q01064 whole entry): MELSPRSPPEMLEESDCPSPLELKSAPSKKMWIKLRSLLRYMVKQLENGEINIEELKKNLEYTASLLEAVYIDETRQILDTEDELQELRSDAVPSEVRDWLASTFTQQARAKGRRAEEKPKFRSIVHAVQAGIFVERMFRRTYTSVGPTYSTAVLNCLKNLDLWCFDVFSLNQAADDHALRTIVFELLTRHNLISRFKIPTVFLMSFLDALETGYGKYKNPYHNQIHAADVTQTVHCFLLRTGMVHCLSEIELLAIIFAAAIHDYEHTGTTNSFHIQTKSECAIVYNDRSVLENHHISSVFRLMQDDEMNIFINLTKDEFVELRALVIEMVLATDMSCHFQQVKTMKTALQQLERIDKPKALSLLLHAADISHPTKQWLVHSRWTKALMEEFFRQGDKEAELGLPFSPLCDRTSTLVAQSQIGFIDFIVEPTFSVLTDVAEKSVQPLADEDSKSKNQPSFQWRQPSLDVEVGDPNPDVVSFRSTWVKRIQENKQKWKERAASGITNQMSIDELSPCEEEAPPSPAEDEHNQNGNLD

Homo sapiens [29] = species: Homo sapiens; test: Selectivity ratio of IC50 for full length recombinant human PDE8B to IC50 for full length recombinant human PDE1B1; how it was run: as §1
Rattus norvegicus [30] = species: Rattus norvegicus; test: Inhibition of rat GABA-A receptor at 10 uM relative to control
CYP3A4 = CYP3A4 (Homo sapiens, UniProt P08684); test: Inhibition of CYP3A4 (unknown origin) at 10 uM relative to control; format: ADME
Rattus norvegicus [31] = species: Rattus norvegicus; test: Displacement of [3H]batrachotoxinin from rat brain Sodium channel site 2 at 10 uM after 60 mins by scintillation counting analysis relative to control
[32] = Selectivity ratio of IC50 for bovine retina PDE6A to IC50 for full length recombinant human PDE1B1; how it was run: as §1
Homo sapiens [33] = species: Homo sapiens; test: Selectivity ratio of IC50 for full length recombinant human PDE9A1 to IC50 for full length recombinant human PDE1A; how it was run: as §1
[34] = molecular target: Alpha-2B adrenergic receptor (Homo sapiens) (UniProt P18089); test: Inhibition of human alpha2B receptor at 10 uM relative to control
Sequence of Alpha-2B adrenergic receptor (Homo sapiens) (P18089 whole entry): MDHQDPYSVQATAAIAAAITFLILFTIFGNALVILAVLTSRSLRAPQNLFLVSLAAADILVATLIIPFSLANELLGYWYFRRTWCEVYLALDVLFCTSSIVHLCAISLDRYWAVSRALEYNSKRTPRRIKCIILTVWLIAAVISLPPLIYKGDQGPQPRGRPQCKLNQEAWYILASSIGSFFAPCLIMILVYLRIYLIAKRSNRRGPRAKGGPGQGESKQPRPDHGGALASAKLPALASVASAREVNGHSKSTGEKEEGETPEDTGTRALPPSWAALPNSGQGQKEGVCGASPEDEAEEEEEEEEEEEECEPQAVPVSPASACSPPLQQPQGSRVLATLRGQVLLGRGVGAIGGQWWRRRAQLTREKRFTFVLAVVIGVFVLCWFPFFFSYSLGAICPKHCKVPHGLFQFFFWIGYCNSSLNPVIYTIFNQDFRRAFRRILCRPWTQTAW

[35] = molecular target: Urotensin-2 receptor (Homo sapiens) (UniProt Q9UKP6); test: Inhibition of human urotensin-2 receptor at 10 uM relative to control

Sequence of Cannabinoid receptor 1 (Homo sapiens) (P21554 whole entry): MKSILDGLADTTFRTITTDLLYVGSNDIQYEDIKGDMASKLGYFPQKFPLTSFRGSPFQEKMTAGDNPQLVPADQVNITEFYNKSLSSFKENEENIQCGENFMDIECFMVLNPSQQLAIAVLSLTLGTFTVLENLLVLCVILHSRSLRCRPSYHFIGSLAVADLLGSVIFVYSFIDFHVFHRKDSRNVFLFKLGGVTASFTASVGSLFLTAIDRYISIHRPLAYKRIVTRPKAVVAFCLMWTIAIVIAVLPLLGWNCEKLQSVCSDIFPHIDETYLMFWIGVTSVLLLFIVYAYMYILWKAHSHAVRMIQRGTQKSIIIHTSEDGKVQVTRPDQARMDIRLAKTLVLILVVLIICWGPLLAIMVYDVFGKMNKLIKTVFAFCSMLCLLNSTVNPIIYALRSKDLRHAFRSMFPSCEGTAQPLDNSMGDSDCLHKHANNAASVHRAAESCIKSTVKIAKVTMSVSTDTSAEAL

SMILES: COc1ccc2c(N[C@@H](C)Cc3cc(C)[nH]n3)ncnc2c1OC
- inhibition [1]: < 50%
- inhibition [2]: < 50%
- inhibition [3]: < 50%
- Ratio [4]: 0.03
- IC50 [5]: 0.038 µM
- inhibition at 10 µM (CYP2C9): < 50%
- Ratio IC50 (Homo sapiens [6]): 45
- inhibition (Rattus norvegicus [7]): < 50%
- inhibition [8]: < 50%
- Cp(f) [9]: 7 nM
- inhibition [10]: < 50%
- inhibition [11]: < 50%
- inhibition (Homo sapiens [12]): < 50%
- Cp(f) [13]: 171 nM
- inhibition [14]: < 50%
- IC50 [15]: 15.5 µM
- Drug uptake(free) [16]: 6 nM
- Ratio IC50 (Homo sapiens [17]): > 22000
- Drug uptake(free) [18]: Bld
- IC50 [19]: 47.6 µM
- inhibition [20]: < 50%
- inhibition (Homo sapiens [21]): < 50%
- Ratio IC50 (Homo sapiens [22]): 1290
- Ratio IC50 (Homo sapiens [23]): 3170
- inhibition [24]: < 50%
- inhibition [25]: < 50%
- IC50 [26]: 34.7 µM
- inhibition (Homo sapiens [27]): < 50%
- IC50 [28]: 0.0091 µM
- Ratio IC50 (Homo sapiens [29]): 1700
- inhibition (Rattus norvegicus [30]): < 50%
- inhibition at 10 µM (CYP3A4): < 50%
- inhibition (Rattus norvegicus [31]): < 50%
- Ratio IC50 [32]: > 15600
- Ratio IC50 (Homo sapiens [33]): > 4760
- inhibition [34]: < 50%
- inhibition [35]: < 50%
